# From ChEMBL document CHEMBL1275448, “Identification of a novel multidrug efflux pump of Mycobacterium tuberculosis” (2008)
# Tested on: Mycolicibacterium smegmatis
# Assay: Antimicrobial activity against wild-type Mycobacterium smegmatis SMR5 by microplate Alamar blue assay
# Type: functional
# Method in brief: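 M. smegmatis SMR5 carried either control plasmid pMS2 or rv0194 expression vector pML655. Cells were grown at 37°C in Middlebrook 7H9 with 0.2% glycerol and 0.05% Tween 80, then tested by microplate Alamar blue assay. MIC was the lowest antibiotic concentration reducing culture viability by ≥90%, read by fluorescence (ex 530/em 590 nm, room temperature).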
row,SMILES,MIC
1,CC1(C)S[C@@H]2[C@H](NC(=O)[C@H](N)c3ccccc3)C(=O)N2[C@H]1C(=O)O [AMPICILLIN],125 µg/mL
2,O=C(N[C@H](CO)[C@H](O)c1ccc([N+](=O)[O-])cc1)C(Cl)Cl [CHLORAMPHENICOL],32 µg/mL
3,CC[C@H]1OC(=O)[C@H](C)[C@@H](O[C@H]2C[C@@](C)(OC)[C@@H](O)[C@H](C)O2)[C@H](C)[C@@H](O[C@@H]2O[C@H](C)C[C@H](N(C)C)[C@H]2O)[C@](C)(O)C[C@@H](C)C(=O)[C@H](C)[C@@H](O)[C@]1(C)O [ERYTHROMYCIN],2.5 µg/mL
4,CO[C@@H]1[C@@H](OC(N)=O)[C@@H](O)[C@H](Oc2ccc3c(O)c(NC(=O)c4ccc(O)c(CC=C(C)C)c4)c(=O)oc3c2C)OC1(C)C [NOVOBIOCIN],4 µg/mL
5,CN(C)[C@@H]1C(O)=C(C(N)=O)C(=O)[C@@]2(O)C(O)=C3C(=O)c4c(O)cccc4[C@@](C)(O)[C@H]3C[C@@H]12 [TETRACYCLINE],0.3 µg/mL
6,CN[C@H](CC(C)C)C(=O)N[C@H]1C(=O)N[C@@H](CC(N)=O)C(=O)N[C@H]2C(=O)N[C@H]3C(=O)N[C@H](C(=O)N[C@H](C(=O)O)c4cc(O)cc(O)c4-c4cc3ccc4O)[C@H](O)c3ccc(c(Cl)c3)Oc3cc2cc(c3O[C@@H]2O[C@H](CO)[C@@H](O)[C@H](O)[C@H]2O[C@H]2C[C@](C)(N)[C@H](O)[C@H](C)O2)Oc2ccc(cc2Cl)[C@H]1O [VANCOMYCIN],1.25 µg/mL
